Screening data: PubChem, Broad Institute
Shown are actives, neighbours in structure and some others; about 2.6% of the full set was active somewhere.
GSIS activator = GLuc luminescence reporter in INS-1E cells, primary screen for activators of glucose-dependent secretion of insulin; INS-1E GLuc reporter insulin secretion, 2-3 h; activation, % at 16.6 µM; 370,000 tested, 0.61% active; AID 743287;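 active = lowest replicate activation of at least 40%, so every replicate reaches that level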;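 also: 0% = median of neutral control wells and 100% = median of IBMX positive control wells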
ERAP1 inh = inhibitors of human ERAP1 aminopeptidase; Q9NZ08; recombinant ERAP1, Leu-AMC fluorescence, 60 min; inhibition, % at 10.7 µM; 340,000 tested, 0.15% active; AID 652197;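 active = mean replicate inhibition of at least 30%, or all replicates individually reaching that 30% level; inactive = mean below 30% and not every replicate reaching it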;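 also: 0% = neutral control wells and 100% = L-leucinethiol positive control wells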
Target sequence (Q9NZ08 whole entry, looked up): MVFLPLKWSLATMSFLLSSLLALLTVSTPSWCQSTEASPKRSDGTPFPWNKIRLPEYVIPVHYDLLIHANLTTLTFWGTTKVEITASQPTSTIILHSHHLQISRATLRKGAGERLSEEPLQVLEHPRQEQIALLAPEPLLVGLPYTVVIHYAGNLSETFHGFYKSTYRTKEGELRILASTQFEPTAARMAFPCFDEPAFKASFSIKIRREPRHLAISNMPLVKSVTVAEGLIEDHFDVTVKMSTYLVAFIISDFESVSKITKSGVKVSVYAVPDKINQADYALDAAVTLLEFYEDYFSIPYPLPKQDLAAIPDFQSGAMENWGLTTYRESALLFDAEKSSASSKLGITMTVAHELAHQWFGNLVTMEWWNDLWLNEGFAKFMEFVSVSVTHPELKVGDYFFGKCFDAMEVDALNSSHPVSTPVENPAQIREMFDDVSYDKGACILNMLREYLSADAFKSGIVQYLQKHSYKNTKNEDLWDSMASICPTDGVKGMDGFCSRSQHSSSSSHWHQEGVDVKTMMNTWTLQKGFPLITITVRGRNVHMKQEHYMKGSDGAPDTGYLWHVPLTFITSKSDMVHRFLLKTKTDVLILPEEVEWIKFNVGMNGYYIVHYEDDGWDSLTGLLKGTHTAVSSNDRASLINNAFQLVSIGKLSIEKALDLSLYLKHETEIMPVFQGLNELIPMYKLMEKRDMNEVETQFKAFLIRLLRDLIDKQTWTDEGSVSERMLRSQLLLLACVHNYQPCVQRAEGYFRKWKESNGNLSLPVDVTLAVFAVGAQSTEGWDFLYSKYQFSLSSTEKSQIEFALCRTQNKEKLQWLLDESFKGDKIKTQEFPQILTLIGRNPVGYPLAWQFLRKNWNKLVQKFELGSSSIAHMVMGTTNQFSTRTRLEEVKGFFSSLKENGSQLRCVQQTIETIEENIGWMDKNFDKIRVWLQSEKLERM
E-selectin induc = induces E-selectin expression in human endothelial cells. HUVEC E-selectin immunofluorescence imaging; normalized: neutral wells 0, TNF-alpha wells 100. P16581. AID 686992. 260,000 tested, 0.37% active. activation, % at 7.58 µM;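 active = mean E-selectin-positive cell signal at least 10% of the positive control, reached in at least 60% of replicates, without over 20% cell loss; inconclusive = no rule given, readout overlaps actives, possibly toxicity-flagged; inactive = the rest, including those meeting only one limit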
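assay system = HUVEC, human umbilical vein endothelial cells | input = 3,000 HUVEC seeded per well | medium = EGM-2 growth medium on 0.1% gelatin-coated wells | dosing = one compound dose added by pin transfer | signal = immunofluorescence imaging | read-out basis = % PE-positive cells | control set = TNF-alpha, DMSO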
miR122 inh = miR-122 inhibition in Huh7 cells | 340,000 tested, 0.3% active | Huh7 miR-122 Renilla luciferase sensor, 48 h; neutral wells = 0, positive control = 100 | activation (reporter increase), % at 12.5 µM;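 active = mean replicate activation score at least 90 and every replicate individually at or above 90; inconclusive = only one of the two criteria met; inactive = neither criterion met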;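 also: higher luciferase means less miR-122 activity so hits act as miR-122 inhibitors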
DENV2 CPE = protects cells from dengue virus 2 cytopathic effect. AID 651640. DENV2-infected cells, cytopathic effect rescue, plate reader. 350,000 tested, 1.7% active. CPE inhibition, % at 9.99 µM; in the data active = CPE inhibition above about 20%, passing the limit was not always enough; inconclusive = no clear call, values can overlap the other calls; tested in BHK-21 cells;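 also: 0% = median of neutral control wells and 100% = median of positive control wells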
CFTR F508del cor = correctors of CFTR F508del function in bronchial epithelial cells | CFBE cells, YFP halide quenching; stimulated with forskolin plus potentiator P3; % fluorescence drop versus neutral controls | activity (quench increase), % at 7.58 µM | 350,000 tested, 0.36% active;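 active = mean added fluorescence quench of at least 8% versus neutral control, with both replicates also reaching 8%; inconclusive = only one of the mean or replicate conditions met; inactive = mean below 8% and not both replicates reaching 8%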;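 also: cells transiently co-express mutant CFTR-F508del with the halide-sensitive YFP; corrector assay measuring rescue of mutant channel to the surface after 24 h compound exposure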
An asterisk follows results filed as active; ? = inconclusive; . = no result given; ! = a repeat was not active; [ ] = dose if it differs, or a comment.

SMILES | GSIS activator | ERAP1 inh | E-selectin induc | miR122 inh | DENV2 CPE | CFTR F508del cor
CO[C@H]1CN(C)C(=O)c2cc(NC(=O)c3ccc(F)cc3)ccc2OC[C@H](C)N(C(=O)CN(C)C)C[C@@H]1C | 0.4 | 1.7 | -0.1 | . | -5.2 | -2.4
CCC(=O)Nc1ccc(C(=O)Nc2cccc(C)n2)cc1 | 13.7 | . | . | 218.5* | . | .
N#CCSc1nc2ccccc2c(=O)n1CC1CCCC1 | 43.7* | -2.5 | . | 19.6 | -1.0 | 3.0
CO[C@H]1CN(C)C(=O)c2cc(NC(=O)C3CC3)ccc2OC[C@@H](C)N(C(=O)C2CCCCC2)C[C@H]1C | -5.9 | 3.8 | 0.2 | 2.4[16.7 µM] | -4.6 | -1.9
CCCN1C[C@@H](C)[C@@H](OC)CN(C)C(=O)c2ccc(NC(=O)c3cccc(F)c3)cc2OC[C@H]1C | 47.2*! | 4.5 | -0.1 | . | -10.0 | 2.1
CC(C)CC#Cc1ccc2c(c1)O[C@H](CN(C)C(=O)c1ccccc1)[C@H](C)CN([C@@H](C)CO)S2(=O)=O | 2.6 | 0.5 | 84.9* | -24.2[16.7 µM] | -1.7 | 0.4
COC(=O)C1=C(C)N(Cc2cccc(C(F)(F)F)c2)C(=NCc2ccc(OC)cc2)NC1c1ccccc1 (stereo unspecified) | . | 0.8 | 0.5 | . | -1.4 | -1.1
CS(=O)(=O)Nc1ccc2c(c1)[C@H]1C[C@@H](CC(=O)NCc3ccc(-c4ccccc4)cc3)O[C@H](CO)[C@H]1O2 | -7.1 | . | 0.3 | 0.1[16.7 µM] | 10.7 | -3.1
CO[C@H]1CN(C)C(=O)c2ccc(NC(C)=O)cc2OC[C@@H](C)N(C(=O)C2CC2)C[C@H]1C | -1.9 | -0.7 | -0.1 | . | 1.7 | -0.9
Cc1noc(C)c1NC(=O)Nc1cccc2c1O[C@@H](CN(C)Cc1ccc(C(F)(F)F)cc1)[C@H](C)CN([C@@H](C)CO)C2=O | -8.7 | . | 252.1* | 7.9[16.7 µM] | 23.3* | 1.0
CN(C)C(=O)c1cccc(-c2ccccc2[C@H]2[C@@H](C#N)N(C(=O)C3CC3)[C@H]2CO)c1 | 4.5 | 0.5 | 0.0 | . | 42.9* | 0.7
Cc1nc(C(F)(F)F)ccc1C(=O)N1CCC1(C)C(=O)NCc1ccc(Cl)cc1 (stereo unspecified) | -18.7 | 1.1 | -0.1 | -3.3 | 68.8* | -4.8
COc1ccc(/C=N/NC(=S)NCCc2ccccc2)cc1 | 6.0 | 0.4 | 0.1 | 21.6 | -5.6 | -2.5
COc1ccc(C)cc1S(=O)(=O)NC1CCCCC1C (stereo unspecified) | . | . | . | 132.5* | . | .
CCOC(=O)C1=C(C)N=c2s/c(=C3\C(=O)Nc4ccccc43)c(=O)n2C1c1ccc2c(c1)OCO2 (stereo unspecified) | . | . | . | 91.1* | . | .
CCOc1ccc(CCNC(=O)/C=C/c2ccco2)cc1OCC | 17.5 | -2.0 | . | 6.1 | 3.6 | 2.0
Cc1noc(C)c1S(=O)(=O)Nc1ccc2c(c1)CC(=O)N([C@@H](C)CO)C[C@H](C)[C@H](CN(C)C(=O)NC(C)C)O2 | 8.0 | 6.2 | 0.0 | 3.3[16.7 µM] | 18.3 | 0.5
CCNC(=O)Nc1ccc2c(c1)C(=O)N(C)[C@H]1CC[C@@H](CC(=O)NC3CCCCC3)O[C@@H]1CO2 | 0.6 | -0.6 | 0.0 | -15.6[16.7 µM] | 27.4* | -1.3
CCCC#Cc1cnc2c(c1)C(=O)N([C@H](C)CO)C[C@@H](C)[C@@H](CN(C)C(=O)Cc1ccncc1)O2 | -0.2 | 1.5 | 0.6 | 2.4[16.7 µM] | 9.9 | -1.2
CCCC#Cc1ccc2c(c1)O[C@H](CN(C)C(=O)COC)[C@@H](C)CN([C@H](C)CO)S2(=O)=O | -2.5 | 1.9 | 0.2 | 0.2[16.7 µM] | 23.1* | -3.4
COc1ccc(NC(=O)Nc2ccc3c(c2)[C@@H]2C[C@H](CC(=O)N4CCc5ccccc5C4)O[C@H](CO)[C@@H]2O3)cc1 | -16.0 | 0.3 | 0.3 | -2.7[16.7 µM] | 0.4 | 0.3
CCc1cc2c(COC(=O)c3cccc(S(C)(=O)=O)c3)cc(=O)oc2cc1O | 50.1* | 1.4 | . | -3.6 | -0.7 | -4.1
C[C@@H]1CN([C@H](C)CO)S(=O)(=O)c2ccc(C3=CCCCC3)cc2O[C@@H]1CN(C)S(=O)(=O)c1ccc(F)cc1 | 0.8 | -3.7 | -0.5 | 25.1[16.7 µM] | 23.4* | -3.7
O=C(C[C@@H]1CC[C@H]2[C@@H](COC[C@@H](O)CN2Cc2cccc(-c3ccncc3)c2)O1)N1CCCCC1 | 4.3 | -1.5 | 0.0 | -2.0[16.7 µM] | 28.8* | 0.4
C[C@H](CO)N1C[C@H](C)[C@H](CN(C)S(=O)(=O)c2ccc(F)cc2)Oc2ccc(NS(=O)(=O)c3ccc(F)cc3)cc2C1=O | -17.1 | 1.8 | 2.8 | 6.3[16.7 µM] | -0.2 | 0.5
SMILES | GSIS activator | ERAP1 inh | E-selectin induc | miR122 inh | DENV2 CPE | CFTR F508del cor
CC[C@@]1(C(=O)OC)N[C@H](CN(C)C(=O)NC(C)C)[C@@H]2C(=O)N(Cc3ccccc3)C(=O)[C@@H]21 | 16.5 | -3.2 | 0.5 | . | 7.4 | -2.9
COc1ccc2c3c([nH]c2c1)[C@H](CO)N(C(=O)c1ccccc1)CC31CCN(C)CC1 | -3.4 | -0.2 | -0.4 | . | 10.5 | 0.0
COc1c(C=O)c2c(c(OC)c1OC)-c1ccc(OC)c(=O)cc1C(NC(C)=O)CC2 (stereo unspecified) | -7.2 | 2.9 | -0.5 | . | -2.3 | 11.2*
CN1c2ccc(-c3ccccc3F)cc2[C@@H]2[C@@H](CCN2S(=O)(=O)c2ccc(F)cc2)[C@@H]1CO | -3.2 | . | 0.1 | 14.0[16.7 µM] | 52.6* | 2.5
CN1CCN(S(=O)(=O)c2cccs2)CC1 | 20.8 | 1.5 | 0.1 | . | 33.9* | 0.6
CC(CNC(=O)[C@H]1O[C@@H](n2cnc3c(=O)[nH]c(N)nc32)[C@H](O)[C@@H]1O)c1ccccc1 (stereo partly specified) | 5.8 | -0.4 | -0.2 | . | 67.9* | 0.0
CCCNC(=O)N1CC2(CCN(Cc3ccccn3)CC2)c2c(n(C)c3cc(OC)ccc23)[C@@H]1CO | 16.0 | 2.6 | -0.1 | . | -2.3 | -1.1
CN(C)CCOc1ccc(-c2c(-c3ccsc3)sc3ccccc23)cc1 | 65.6* | 0.9 | 0.9 | . | -5.7 | -0.9
N#C/C(=C\c1cn(Cc2ccccc2F)c2ccccc12)C(=O)NCc1ccco1 | 55.7* | . | . | . | . | .
COc1ccc(OC)c(NC(=O)COC(=O)CNC(=O)c2ccc(OC)c(OC)c2)c1 | . | . | . | -17.9 | . | .
Cn1c(=O)c2[nH]c(SCc3ccccn3)nc2n(C)c1=S | 181.0* | 4.5 | . | . | 6.7 | 1.5
NS(=O)(=O)c1ccc(CCNC(=O)C2CCCN2C(=O)c2cccs2)cc1 (stereo unspecified) | . | 0.9 | -0.2 | -7.0 | 94.7* | -3.0
COc1cc(-c2cc(C(=O)Nc3c(Cl)cc(Cl)cc3Cl)c3ccccc3n2)cc(OC)c1OC | . | 6.8 | . | . | 1.8 | .
CN1CCCCN2[C@H](CO)[C@H](c3ccc(C4=CCCC4)cc3)[C@H]2C1 | 2.1 | 0.3 | -0.2 | 2.1[16.7 µM] | 28.5* | -1.6
